The record followed here is article PMC10692477 (Acta Pharmaceutica Sinica. B, 2023).

One data set relates to BaF3/TEL-AXL cells. Kind of data set: BaF3/TEL-AXL cell viability. The class given is cell-based. The note with it: 48 h, read-out: IC50 Cell viability.
Data set [1] has as its system AXL signaling pathway. The experiment in a line: GAS6-stimulated AXL signaling in NCI-H1299 cells, Western blot. The note with it: NCI-H1299, 1 h treatment, GAS6 500 ng/mL 15 min. The class given is cell-based. An outline of the steps: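 NCI-H1299 cells in exponential growth were serum-deprived for 24 h, then given the test compound for 1 h and stimulated with GAS6 500 ng/mL for 15 min. Lysis was in 1× SDS sample buffer, followed by 10% SDS-PAGE and nitrocellulose transfer.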
(In western blotting, separated proteins are transferred to a membrane and probed.)

The subject of data set [2] is BaF3/TEL-AXL mouse xenograft. Kind of data set: BaF3/TEL-AXL cell-derived mouse xenograft model. The settings on record: for body weight of tumor-bearing mice during the treatment: 4 and 20 mg/kg po qd.
Data set [3] is described as follows: Pharmacokinetics in ICR mice. The note with it: mouse, serum. The class given is in vivo.
The next data set addresses T1, AXL kinase (Homo sapiens, UniProt P30530).
T1 sequence (P30530 26-894): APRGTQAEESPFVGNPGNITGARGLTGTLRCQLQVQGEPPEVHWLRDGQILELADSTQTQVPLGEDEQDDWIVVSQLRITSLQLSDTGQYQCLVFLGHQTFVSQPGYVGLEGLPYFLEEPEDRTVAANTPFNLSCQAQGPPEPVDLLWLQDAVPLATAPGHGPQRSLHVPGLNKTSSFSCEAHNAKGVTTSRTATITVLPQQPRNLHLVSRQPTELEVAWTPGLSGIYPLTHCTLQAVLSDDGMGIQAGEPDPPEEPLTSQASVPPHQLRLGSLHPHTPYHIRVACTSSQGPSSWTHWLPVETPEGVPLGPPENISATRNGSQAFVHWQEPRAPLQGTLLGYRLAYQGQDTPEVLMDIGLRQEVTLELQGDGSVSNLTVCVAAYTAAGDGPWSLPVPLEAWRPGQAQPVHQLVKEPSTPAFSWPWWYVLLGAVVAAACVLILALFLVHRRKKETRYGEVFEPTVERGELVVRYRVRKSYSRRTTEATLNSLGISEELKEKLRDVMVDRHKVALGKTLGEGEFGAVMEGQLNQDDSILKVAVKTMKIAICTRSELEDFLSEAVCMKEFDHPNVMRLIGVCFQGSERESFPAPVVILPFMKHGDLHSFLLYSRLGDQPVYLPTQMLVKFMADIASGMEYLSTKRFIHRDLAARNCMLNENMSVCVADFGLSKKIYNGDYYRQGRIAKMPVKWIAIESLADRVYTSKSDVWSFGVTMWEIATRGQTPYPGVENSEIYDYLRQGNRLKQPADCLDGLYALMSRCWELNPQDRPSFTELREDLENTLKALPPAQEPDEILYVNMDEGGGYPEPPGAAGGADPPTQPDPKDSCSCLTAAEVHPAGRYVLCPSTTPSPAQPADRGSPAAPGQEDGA
The experiment in a line: AXL kinase inhibition, ELISA. It counts as biochemical. The settings on record: IC50 AXL kinase, ELISA; mean ± SD of two independent experiments. On the technique in general: An ELISA detects its analyte on a solid surface through an enzyme-linked reagent.

The next data set deals with c-Met kinase (Homo sapiens, UniProt P08581). The experiment in a line: c-Met kinase inhibition, ELISA. It counts as biochemical. Summed up: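 c-Met inhibition was measured by an ELISA-based kinase assay following a previously reported method. IC50 values were calculated from inhibition curves with a modified 4-parameter logistic model, from at least two separate experiments.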
c-Met kinase, sequence (P08581 25-1390): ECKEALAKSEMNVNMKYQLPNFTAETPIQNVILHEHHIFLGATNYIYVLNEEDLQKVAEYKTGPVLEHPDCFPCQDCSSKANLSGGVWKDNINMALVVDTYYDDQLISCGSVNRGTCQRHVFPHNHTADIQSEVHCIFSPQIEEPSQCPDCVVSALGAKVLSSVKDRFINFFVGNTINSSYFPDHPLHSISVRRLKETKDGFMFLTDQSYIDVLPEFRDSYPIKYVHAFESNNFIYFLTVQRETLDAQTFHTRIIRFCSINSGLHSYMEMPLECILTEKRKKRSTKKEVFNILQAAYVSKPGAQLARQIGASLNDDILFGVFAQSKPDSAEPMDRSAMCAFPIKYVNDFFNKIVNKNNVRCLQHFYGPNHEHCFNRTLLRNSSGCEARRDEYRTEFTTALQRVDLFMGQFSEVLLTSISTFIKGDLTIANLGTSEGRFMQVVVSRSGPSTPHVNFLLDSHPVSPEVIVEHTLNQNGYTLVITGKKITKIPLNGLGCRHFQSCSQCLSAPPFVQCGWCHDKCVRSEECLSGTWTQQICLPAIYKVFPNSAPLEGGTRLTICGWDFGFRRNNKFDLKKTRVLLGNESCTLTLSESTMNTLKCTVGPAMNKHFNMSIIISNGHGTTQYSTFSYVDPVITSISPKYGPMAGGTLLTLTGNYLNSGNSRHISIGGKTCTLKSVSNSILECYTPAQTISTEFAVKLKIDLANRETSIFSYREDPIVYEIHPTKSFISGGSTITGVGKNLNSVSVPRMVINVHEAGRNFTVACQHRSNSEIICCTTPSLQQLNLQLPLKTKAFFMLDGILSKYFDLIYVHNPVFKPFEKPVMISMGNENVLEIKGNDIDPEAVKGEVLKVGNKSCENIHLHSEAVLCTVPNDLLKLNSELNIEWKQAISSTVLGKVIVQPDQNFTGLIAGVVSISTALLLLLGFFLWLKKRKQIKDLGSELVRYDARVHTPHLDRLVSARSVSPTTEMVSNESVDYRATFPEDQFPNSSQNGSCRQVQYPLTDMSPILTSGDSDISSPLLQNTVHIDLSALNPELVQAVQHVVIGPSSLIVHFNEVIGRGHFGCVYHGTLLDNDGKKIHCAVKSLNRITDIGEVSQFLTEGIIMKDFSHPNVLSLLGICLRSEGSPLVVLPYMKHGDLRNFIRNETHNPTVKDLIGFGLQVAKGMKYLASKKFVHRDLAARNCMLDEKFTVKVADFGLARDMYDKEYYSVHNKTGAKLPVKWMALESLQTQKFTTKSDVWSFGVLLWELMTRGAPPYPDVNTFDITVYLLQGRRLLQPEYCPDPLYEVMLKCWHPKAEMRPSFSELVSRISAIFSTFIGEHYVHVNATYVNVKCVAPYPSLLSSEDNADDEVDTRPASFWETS

The next data set has as its system EBC-1 cells. The experiment in a line: EBC-1 cell viability. The class given is cell-based. The settings on record: Homo sapiens, EBC-1, 72 h, read-out: IC50 viability of EBC-1 cells. An outline of the steps: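 EBC-1 cells were seeded at low density in growth medium and incubated overnight. They were then treated with graded concentrations of the test compound for 72 h. Viability was read by CCK-8, and IC50 was obtained by four-parameter concentration–response curve fitting.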

The subject of another data set is AXL phosphorylation. Kind of data set: Intratumoral AXL phosphorylation, immunoblotting of tumor tissues. The class given is in vivo, nude mice. The note with it: tumor tissues 1 h after last dosage; 4 and 20 mg/kg groups.
In data set [4] the test system is SNU449 cells. The experiment in a line: GAS6-stimulated SNU449 cell invasion. It counts as cell-based. The note with it: 20 nmol/L, GAS6 500 ng/mL, 24 h. An outline of the steps: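 SNU449 cells were seeded in top chambers with matrigel-coated membrane inserts. The lower chamber held serum-free medium with GAS6 500 ng/mL, and the test compound was added to both sides. After 24 h, non-invading cells were removed. Invaded cells were fixed in 90% ethanol for 1 h, stained with 0.1% crystal violet for 15 min at room temperature, and imaged.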

Data set [5] relates to NCI-H1299 cells. Kind of data set: GAS6-stimulated NCI-H1299 cell migration. The class given is cell-based. The note with it: 20 nmol/L, GAS6 500 ng/mL, 24 h. Summed up:
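NCI-H1299 cells (1.5 × 10^5 per well) in serum-free medium were placed in Transwell inserts with 8 μm pores. The lower chamber held serum-free medium with GAS6 500 ng/mL, and the test compound was added to both sides of the membrane. After 24 h, non-migrated cells were swabbed off. Migrated cells were fixed in 90% ethanol for 1 h, stained with 0.1% crystal violet for 15 min at room temperature, and imaged by microscopy.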

The test system of data set [6] is NCI-H1299 cells. The experiment in a line: NCI-H1299 cell wound healing assay. It counts as cell-based. The settings on record: NCI-H1299, GAS6 500 ng/mL, 24 h. Summed up:
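NCI-H1299 monolayers were scratched, then given GAS6 500 ng/mL alone or with graded concentrations of the test compound for 24 h. Wound closure was imaged at 0 and 24 h, in triplicate.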

The test system of data set [7] is NCI-H1299 cells. Kind of data set: NCI-H1299 cell viability under GAS6. The settings on record: same conditions as cell motility; GAS6 500 ng/mL, 24 h. The class given is cell-based. Summed up:
(§1)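 NCI-H1299 or SNU449 cells were seeded at low density in growth medium and incubated overnight. They were then stimulated with GAS6 500 ng/mL and treated with graded concentrations of the test compound for 24 h. Viability was read by CCK-8.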

Data set [8] concerns SNU449 cells. The experiment in a line: SNU449 cell viability under GAS6. The class given is cell-based. The note with it: same conditions as cell motility; GAS6 500 ng/mL, 24 h. An outline of the steps:
as §1

In a further data set the test system is E-cadherin expression. Kind of data set: E-cadherin expression in GAS6-stimulated NCI-H1299 cells, immunoblotting. It counts as cell-based. The note with it: NCI-H1299, GAS6 500 ng/mL, 48 h.
In data set [9] the test system is AXL signaling pathway. The experiment in a line: AXL signaling in BaF3/TEL-AXL cells, Western blot. The class given is cell-based. The note with it: 1 h. An outline of the steps:
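BaF3/TEL-AXL cells in exponential growth were exposed to the test compound at the indicated concentrations for 1 h. Cells were lysed in 1× SDS sample buffer, run on 10% SDS-PAGE and transferred to nitrocellulose.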

The test system of the next data set is other 55 tested kinases. Kind of data set: Kinase selectivity panel of 62 kinases. The class given is biochemical, human. The settings on record: 100 nmol/L.
Where [10] appears, read: 20 mg/kg po qd, 7 consecutive days.

In general, IC50 refers to the midpoint of a concentration-inhibition curve. The TGI is how far tumour growth fell short of that in controls. Lower therefore signals little slowing of growth. Usually AUC(0-inf) stands for the area under the concentration-time curve extrapolated to infinity. Higher therefore signals more exposure. The term AUC(0-t) denotes exposure summed from dosing to a finite time, without extrapolation to infinity. A low value points to low exposure. What is called clearance is the volume of plasma or blood freed of the substance per unit of time. High values mean efficient removal, low ones inefficient removal. A word on the half-life: it is the time in which the quantity being followed falls by half. A low value points to rapid decline. For orientation: Cmax means the maximum level reached in the sampled fluid or tissue. One may read the Tmax as the time at which the peak concentration occurs. Broadly, the bioavailability is dose-corrected exposure relative to a reference, in per cent.

SMILES strings stand for the structures.

Regarding `Nc1nc(Nc2ccc3c(c2)CC[C@@H](N2CCCC2)CC3)nn1-c1cc2c(nn1)-c1ccccc1CCC2` [BGB324, reference compound], the IC50 in the data set with BaF3/TEL-AXL cells was determined as 95.1 ± 3.7 nM. In addition, in the data set with AXL signaling pathway [1], the p-AKT level entry is on record as “significantly inhibited” and the p-STAT3 level result is recorded as “significantly inhibited”. In data set [2] (50 mg/kg po bid), this compound registered a TGI of 92.0%.
For the compound `COc1cc2ncnc(Oc3ccc(NC(=O)c4c5n(n(-c6cccc(F)c6)c4=O)CCCC5)cc3F)c2cc1OC` [Compound 18], the IC50 in the data set with BaF3/TEL-AXL cells was under 0.1 nM. In data set [3] (iv, 5 mg/kg), this compound had an AUC(0-inf) of 42100 ng·h/mL, an AUC(0-t) of 34800 ng·h/mL, a clearance of 2.05 mL/min/kg and a half-life of 10.4 h. Also, in data set [3] (po, 10 mg/kg), the AUC(0-inf) turned out to be 16000 ng·h/mL, the AUC(0-t) was 15900 ng·h/mL, the concentration peaked (Cmax) at 2970 ng/mL and the Tmax amounted to 2 h. In data set [3] (po, 10 mg/kg), this compound gave a bioavailability of 22.9% and a half-life of 3.24 h. Also, the TGI in [2] (4 mg/kg po qd, 7 consecutive days) is 89.5%. Also, the TGI in data set [2] (setting [10]) was determined as 93.4%. The “body weight of tumor-bearing mice during the treatment” value in data set [2] was “no significant body weight loss”.
`COc1cc2nccc(Oc3ccc(NC(=O)c4c5n(n(-c6ccc(F)cc6)c4=O)CCCC5)cc3)c2cc1OC` [Compound 59]: the IC50 on AXL kinase amounted to 3.5 ± 0.8 nM. The IC50 with BaF3/TEL-AXL cells stood at 1.5 ± 0.4 nM. The IC50 against c-Met kinase was found to be 17.3 nM. Also, in the data set on EBC-1 cells, the IC50 came to 535 nM. In data set [3] (iv, 5 mg/kg), this compound showed an AUC(0-inf) of 21600 ng·h/mL, an AUC(0-t) of 20500 ng·h/mL, a clearance of 3.86 mL/min/kg and a half-life of 1.67 h. In data set [3] (po, 10 mg/kg), the AUC(0-inf) is 14900 ng·h/mL, the AUC(0-t) was 14800 ng·h/mL, the highest level (Cmax) was 2300 ng/mL and the Tmax was determined as 1 h. Further, in data set [3] (po, 10 mg/kg), the bioavailability stood at 36.1% and the half-life was 2.94 h. For the same compound, the “intratumoral AXL phosphorylation (p-AXL)” value in the data set with AXL phosphorylation is listed as “robust inhibitions”. For the same compound, the SNU449 cell invasion result in the data set with SNU449 cells [4] is “significant inhibition”. Further, the NCI-H1299 cell migration result in the data set on NCI-H1299 cells [5] was “significant reduction”. Moreover, the GAS6-accelerated wound healing entry with NCI-H1299 cells [6] is given as “obviously inhibited”. Further, the “cell viability of NCI-H1299 cells” value with NCI-H1299 cells [7] was “no significant inhibitory effects”. Also, the “cell viability of SNU449 cells” value in the data set with SNU449 cells [8] is listed as “no significant inhibitory effects”. The “GAS6-induced downregulation of E-cadherin expression” value in the data set on E-cadherin expression is on record as “significantly reversed”. Moreover, in the data set with AXL signaling pathway [9], the p-ERK result is “a bit weaker inhibtion”, the “phosphorylation of AKT” value is “dose-dependently inhibited”, the “phosphorylation of AXL” value was “dose-dependently inhibited” and the “phosphorylation of STAT3” value is recorded as “dose-dependently inhibited”. In the data set on AXL signaling pathway [1], the p-AKT level result is recorded as “significantly inhibited”, the p-ERK entry was “marginally inhibited”, the p-STAT3 level entry is “significantly inhibited” and the “phosphorylation of AXL induced by GAS6” value is listed as “significantly inhibited”. Also, the “Inhibition rate, other 55 tested kinases” value with other 55 tested kinases is “less than 50%”. The compound further had a TGI in [2] (setting [10]) of 89.4%. Moreover, in data set [2], the “body weight of tumor-bearing mice during the treatment” value is recorded as “no significant body weight loss”.
